Legend:
Type in all cases: functional, cell-based
SMMC-7721 = experiment: Cytotoxicity against human SMMC7721 cells assessed as growth inhibition after 48 hrs by MTS assay; conditions: SMMC-7721, 48 h
Procedure, shortened: (§1)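 Cell lines from ATCC, grown in RPMI-1640 or DMEM with 10% FBS at 37 °C, 5% CO2. Cells seeded, incubated 12 h at 37 °C, then screened at 40 μM for 48 h with MTS read-out. Where growth inhibition reached 50%, retested at 0.064, 0.32, 1.6, 8 and 40 μM in triplicate. Cisplatin and paclitaxel were positive controls. IC50 by Reed and Muench method.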

SW480 = experiment: Cytotoxicity against human SW480 cells assessed as growth inhibition after 48 hrs by MTS assay; conditions: SW480, 48 h; procedure, shortened: as §1
RAW264.7 = experiment: Inhibition of nitric oxide production in LPS-stimulated mouse RAW264.7 cells after 18 hrs by griess reagent based plate reader analysis; conditions: RAW264.7, 18 h
Procedure, shortened: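 RAW264.7 macrophages seeded at 2 × 10^5 cells/well. Treated with serial dilutions (top concentration 25 μM), then stimulated with LPS 1 μg/mL for 18 h. Supernatant NO measured with Griess reagents, absorbance 550 nm. MG-132 was the positive control. Viability was checked in parallel by MTT (595 nm) to exclude cytotoxic interference.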

HL-60 = experiment: Cytotoxicity against human HL60 cells assessed as growth inhibition after 48 hrs by MTS assay; conditions: HL-60, 48 h; procedure, shortened: as §1
A549 = experiment: Cytotoxicity against human A549 cells assessed as growth inhibition after 48 hrs by MTS assay; conditions: A549, 48 h; procedure, shortened: as §1
MCF7 = experiment: Cytotoxicity against human MCF7 cells assessed as growth inhibition after 48 hrs by MTS assay; conditions: MCF7, 48 h; procedure, shortened: as §1

SMILES | IC50 (SMMC-7721) | IC50 (SW480) | IC50 (RAW264.7) | IC50 (HL-60) | IC50 (A549) | IC50 (MCF7)
C=C1C(=O)[C@@]23[C@H](O)C[C@@H]4C(C)(C)CCC[C@@]4(C)[C@@H]2[C@@H](O)C[C@@H]1[C@H]3O [PHYLLOSTACHYSIN F] | 2100 nM | 1100 nM | 1000 nM | 3300 nM | 2300 nM | 1500 nM
C=C1C(=O)[C@@]23[C@H](O)C[C@@H]4C(C)(C)CCC[C@@]4(C)[C@@H]2[C@@H](O)[C@H](O)[C@@H]1[C@H]3OC(C)=O [RABDOKUNMIN A] | 5800 nM | 4700 nM | 7200 nM | 8800 nM | > 10000 nM | > 10000 nM
C=C1C(=O)[C@@]23[C@H](O)C[C@@H]4C(C)(C)CCC[C@@]4(C)[C@@H]2[C@@H](O)[C@H](O)[C@@H]1[C@H]3O [RABDOLOXIN B] | 3400 nM | 2400 nM | 1900 nM | 2900 nM | 4400 nM | 3000 nM

From ChEMBL document CHEMBL3233000, “Cytotoxic ent-kaurane diterpenoids from Isodon wikstroemioides” (J Nat Prod, 2014)
